From PubChem BioAssay
bCat KO growth: beta-catenin-lacking colon tumor cell growth suppression; HCT116 beta-catenin knockout viability, CellTiter-Glo, 60 h; hits give low values; 1.5% of 140,000 active; viability, % at 10 µM;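 active = viability at or under a set limit, the compound median less 4 SD, cut at about 6% in these data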;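 also: 0% = Hyamine 1622 control at 20 µM and 100% = untreated cell control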
HCT116 PTEN-null: PTEN-deleted cell growth suppression. 1.2% of 140,000 active. viability, % at 10 µM. HCT116 PTEN-null viability, CellTiter-Glo, 60 h; hits give low values;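 active = viability at or below a set limit, 4 SD under the median of all tested compounds, cut at about 3.7% in these data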;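 also: PTEN knockout HCT116 line with beta catenin targeted HCT116 as companion control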
L major viab: Leishmania major promastigote growth inhibition | 9% of 200,000 active | Leishmania major promastigotes, resazurin fluorescence viability | inhibition, % at 10 µM; in the data active = inhibition above about 50%;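 also: promastigotes grown with compound for 44 hours at 28 °C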
PMI act hi M6P: PMI (human) activation, high substrate | activation factor at 20 µM | P34949 | coupled PMI enzyme assay, resazurin fluorescence, 20 min; hits give high values; 1 = untreated enzyme, 0 = substrate-free blank | 0.34% of 190,000 active | AID 1216;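 active = activation factor of 2 or more at 20 µM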
Target sequence (P34949 whole entry, looked up): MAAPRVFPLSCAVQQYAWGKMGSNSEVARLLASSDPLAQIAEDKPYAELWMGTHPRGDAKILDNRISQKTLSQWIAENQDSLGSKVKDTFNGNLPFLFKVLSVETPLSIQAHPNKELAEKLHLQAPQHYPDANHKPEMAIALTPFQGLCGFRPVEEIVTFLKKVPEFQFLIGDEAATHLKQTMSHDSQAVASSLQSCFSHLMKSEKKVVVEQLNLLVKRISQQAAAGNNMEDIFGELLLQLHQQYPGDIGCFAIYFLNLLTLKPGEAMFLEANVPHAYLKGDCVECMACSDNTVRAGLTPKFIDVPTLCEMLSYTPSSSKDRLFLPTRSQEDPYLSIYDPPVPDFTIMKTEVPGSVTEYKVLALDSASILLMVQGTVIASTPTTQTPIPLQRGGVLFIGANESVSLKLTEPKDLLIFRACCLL
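Test system: human phosphomannose isomerase with PGI, G6PDH, diaphorase coupling enzymes / Doses: 20 µM compound, 1% DMSO / Times: enzyme reaction with compound 20 min at room temperature / Measured by: Diaphorase-driven resazurin-to-resorufin fluorescence, excitation 544, emission 590 nm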
PMI activator: increases human mannose-6-phosphate isomerase activity. P34949. purified human PMI, coupled resazurin fluorescence, 20 min; hits give high values; 1 = vehicle control, 0 substrate-free wells. activation factor at 20 µM. 0.005% of 190,000 active. AID 1214;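 active = activation factor of 2 or more at 20 µM, relative to plate controls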
The depositor's hits bear a star; · = no result shown. This is a sample that favours compounds with a hit; in the whole collection about 9.6% have one here.

SMILES	bCat KO growth	HCT116 PTEN-null	L major viab	PMI act hi M6P	PMI activator
O=C(NCc1ccc(OC(F)(F)F)cc1)C1CC(c2c(Cl)cccc2Cl)=NO1 (stereo unspecified)	87.2	79.7	-2.7	0.9	0.9
CCOC(=O)C1(CCOc2ccccc2)CCN(Cc2cccn2-c2cccnc2)CC1	·	·	34.6	1	1
Cc1ccc(C(=O)C2CCN(CC(=O)N3CCN(c4ccc(F)cc4)CC3)CC2)cc1	·	·	88.7*	1	1
CCCC(=O)Nc1sc2c(c1C#N)CCCCC2	0.9*	1.0*	-2.6	1	1
CC1CC(C)(C)NC(=S)N1CC(=O)NCc1ccc(F)cc1 (stereo unspecified)	·	·	4.0	1	1
CCOC(=O)c1sc2nc(SCC(=O)N(CC)CC)n(CCCN3CCCC3=O)c(=O)c2c1C	·	·	23.8	1.2	1.1
Cc1c(/C=N/NC(=O)COc2ccccc2[N+](=O)[O-])c2ccccc2n1C	86.7	66.3	56.0*	0.9	0.9
COc1ccc(CC(=O)NCc2nc(-c3ccccc3)no2)cc1	·	·	-6.7	1	0.9
CCCCc1c(CCC)c(=N)c2ccccc2n1C	48.1	46.9	100.1*	1.1	0.8
COc1ccc(NC(=O)CN(c2cc(C)cc(C)c2)S(=O)(=O)c2c(C)n[nH]c2C)cc1	91.3	86.7	1.3	1	0.9
COC(=O)c1[nH]c2ccc(C)cc2c1NC(=O)NC1CCCCC1	5.2*	36.1	-1.0	1	1
C/C(=N\Nc1ccc(Cl)c(C(=O)O)c1)c1ccc2c(c1)OCO2	·	·	42.6	2.8*	1.9
CCN1CCN(C(=O)C2CCN(Cc3nc(-c4cccc(Cl)c4)oc3C)CC2)CC1	12.4	34.6	65.5*	1	0.9
CCOC(=O)Cc1c(C)nc2cc(-c3ccc(Cl)cc3)[nH]n2c1=O	82.4	85.4	-8.6	0.9	0.8
CCOc1ccc(-n2c(SCC(=O)NCc3ccco3)nnc2-c2c[nH]c3ccccc23)cc1	84.6	82.8	92.6*	0.8	0.9
O=C(/C=C/c1ccc(Cl)cc1)NC(=S)NN1CCCCC1c1cccnc1 (stereo unspecified)	90.3	91.3	90.7*	0.8	0.7
CC(=O)Nc1cc(C(=O)NCc2ccco2)ccc1Sc1ccc(Cl)cc1	79.5	85.4	92.4*	1.1	1.1
COc1ccc(C(C[N+](=O)[O-])c2c(-c3ccccc3)cc3ccccn23)c(OC)c1 (stereo unspecified)	37.4	41.5	100.2*	1.6	1.3
CC(=O)c1cc(-c2ccc(F)cc2)n(CCC(=O)Nc2cccnc2)c1C	·	·	-0.5	0.8	0.9
COC(=O)C1=C(C)N(C)C(C)=C(C(=O)OC)C1c1ccc(F)c(Br)c1	60.1	56.3	76.5*	0.8	0.9
Cc1ccc2[nH]c(=O)c(CN(CCc3ccccc3)Cc3nnnn3CC3CCCO3)cc2c1 (stereo unspecified)	79.6	70.1	25.4	1.7	1.5
O=C(COc1ccc(S(=O)(=O)NC2CCCCC2)cc1)NCCC1=CCCCC1	101.2	93.4	58.6*	0.9	0.9
O=C(Nc1ccc(Nc2ccccc2)cc1)C(Cl)Cl	52.8	47.0	-4.7	1	1
CCN(CC)C(=O)c1ccc(COc2ccccc2Cl)cc1	62.9	66.6	63.1*	1.1	1
COC(=O)/C=C/c1ccsc1NC(C)=O	92.2	96.8	1.9	1	1
SMILES	bCat KO growth	HCT116 PTEN-null	L major viab	PMI act hi M6P	PMI activator
CCn1nc(C(=O)NNC(=O)COc2ccc(OC)cc2)c2ccccc2c1=O	88.7	100.3	-7.0	1.1	1.1
CCOC(=O)C1CCN(S(=O)(=O)c2cc(Cl)c(C)cc2OC)CC1	88.9	85.9	91.3*	0.9	0.9
Cc1ccc(S(=O)(=O)CCSC(=N)N)cc1	·	·	6.7	1.1	1.1
Cc1ccc(Cn2c(O)c(N=NC(=S)Nc3ccccc3F)c3cc(S(=O)(=O)N4CCOCC4)ccc32)cc1	·	·	2.9	0.9	0.9
CCN1/C(=C/C(C)=C/c2sc3ccccc3[n+]2CC)Sc2ccccc21	·	·	99.8*	1	0.8
CCOC(=O)c1c(C)[nH]c(NC(=O)N2CCOCC2)c1C	98.3	96.0	-4.8	1.1	1.1
CCOc1ccccc1NC(=S)N(CCCN1CCOCC1)Cc1cn(C)c2ccccc12	83.0	86.1	64.9*	0.9	0.8
COc1cc2c(cc1NC(=O)CSc1nc3ccc(C)cc3[nH]1)oc1ccccc12	66.3	59.1	65.2*	1.1	1.1
Cc1c(NC(=O)c2ncn[nH]2)cccc1-c1nc2ccccc2s1	91.9	89.8	100.4*	1.1	0.9
CN(CCOC(=O)c1cccc(F)c1)Cc1ccccc1	96.4	105.1	0.0	1.1	1
C=CCOC(=O)C1=C(C)Nc2nc3ccccc3n2C1c1ccncc1 (stereo unspecified)	97.6	94.8	14.8	1.1	1.1
CCCS(=O)(=O)N1CCC(C(=O)NCc2ccco2)CC1	84.5	90.9	0.4	1	0.9
COc1c(Cl)cc(Cl)cc1/C=C/C(=O)c1ccc(NC(=O)c2cccs2)cc1	2.6*	1.8*	100.4*	1	0.9
CC(C)CC(/C(O)=C(\C#N)c1nc2ccccc2[nH]1)N1C(=O)c2ccccc2C1=O (stereo unspecified)	77.7	77.3	64.7*	0.9	0.9
Clc1cccc(OCc2nc(-c3ccncc3)n[nH]2)c1	·	·	-2.1	0.9	1.1
Cc1cc2ncn(C(=O)c3ccc4c(c3)OCO4)c2cc1C	85.8	75.1	-6.5	1	1
COc1cc2cc(C(c3nnnn3C3CCCC3)N3CCc4ccccc43)c(=O)[nH]c2cc1OC (stereo unspecified)	77.5	83.5	-4.3	1.2	1.2
O=[N+]([O-])c1cc(S(=O)(=O)N2CCCC2)ccc1NN=C1CCCCC1	91.8	100.5	24.3	1	1
COc1cc(C(=O)Oc2ccccc2/C=N/NC(=O)c2ccc(Cl)cc2)cc(OC)c1OC	7.2	6.4	93.1*	1	1.1
COc1cccc(C(c2nnnn2CCc2ccccc2)N2CCN(c3ccccc3)CC2)c1OC (stereo unspecified)	62.9	65.7	54.5*	0.8	1.1
CNc1nc(-c2ccccn2)nnc1-c1ccccc1	18.7	21.2	98.7*	1	1
O=C(O)c1ccccc1C(=O)NNc1cccc(Cl)n1	·	·	3.5	1	1.3
COc1ccc(NC(=S)N2CCN(CCN=CC3=C(O)CC(c4ccccc4)CC3=O)CC2)cc1 (stereo unspecified)	97.8	97.3	53.3*	1	1
CC(C)(C)/C(O)=C(/C#N)c1nc2ccccc2[nH]1	87.9	89.2	-1.7	1.1	1.1
CCN(CC)S(=O)(=O)c1ccc(-n2cnnn2)c(C)c1	105.6	91.1	-6.2	1	0.9
CC(C)[C@@H](C(=O)N1CCN(C(=O)OC(C)(C)C)CC1)n1cc(CCO)nn1	·	·	-2.2	1	1
CCOc1cc(C2NC(=O)NC(C)=C2C(C)=O)cc(Cl)c1OCC(=O)O (stereo unspecified)	83.8	87.8	-5.8	1	0.9
